Screening data deposited in PubChem BioAssay by Johns Hopkins Ion Channel Center.
RGS4 inh = human RGS4 inhibition; P49798; HEK293 M3R/RGS4 inducible, Fluo-4 calcium flux; stronger effect = higher value; triggered by carbachol at its EC20; B-score at 10 µM; 310,000 tested, 0.45% active; AID 463165;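 active = B-score, a plate-corrected calcium signal, over three deviations above library mean, with baseline fluorescence within five deviations of library mean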;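 also: RGS4 expression induced by doxycycline in cells with stable M3 receptor; B-score is computed from the integrated fluorescence ratio over baseline after carbachol; higher B-score means a larger calcium signal and so more RGS4 inhibition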
Target sequence (P49798 whole entry, looked up): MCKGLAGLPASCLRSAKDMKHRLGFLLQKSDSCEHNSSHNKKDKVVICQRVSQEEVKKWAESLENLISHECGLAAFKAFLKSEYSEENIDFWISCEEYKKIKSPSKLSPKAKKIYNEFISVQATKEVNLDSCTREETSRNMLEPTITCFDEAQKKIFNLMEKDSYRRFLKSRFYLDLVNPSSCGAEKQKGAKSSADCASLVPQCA
MrgX1 allo act = human MrgX1 positive allosteric modulation, primary screen; Q96LB2; B-score at 10 µM; MrgX1-HEK293, Fluo-4 calcium flux, FDSS; stronger effect = higher value; 310,000 tested, 0.63% active;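 active = plate-corrected calcium response at least 3 library SD above typical, normal starting fluorescence, not activating the receptor alone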;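 also: compound read alongside a low EC10 to EC30 dose of BAM8-22 agonist; peak minus trough fluorescence over baseline measured at the second addition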
Target sequence (Q96LB2 whole entry, looked up): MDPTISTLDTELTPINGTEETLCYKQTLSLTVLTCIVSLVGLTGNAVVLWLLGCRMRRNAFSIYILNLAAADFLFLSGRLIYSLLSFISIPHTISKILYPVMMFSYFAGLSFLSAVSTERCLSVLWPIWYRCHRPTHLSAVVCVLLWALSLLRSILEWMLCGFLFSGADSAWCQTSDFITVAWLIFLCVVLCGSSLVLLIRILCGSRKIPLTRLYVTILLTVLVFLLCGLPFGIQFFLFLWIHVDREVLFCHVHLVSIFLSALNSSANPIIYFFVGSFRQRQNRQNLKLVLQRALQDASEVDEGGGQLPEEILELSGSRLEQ
MrgX1 ag = agonists of human MrgX1 receptor; B-score at 10 µM; 310,000 tested, 0.44% active; MrgX1-HEK293 cells, Fluo-4 calcium fluorescence, agonist mode; stronger effect = higher value; Q96LB2;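 active = calcium response B-score plate-corrected fluorescence ratio at least 3 library SD, with starting fluorescence B-score inside 5 SD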
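System – MrgX1-expressing HEK293 cells · Incubation – cells plated overnight, dye loaded 0.5 h 37 °C, 0.5 h room temperature · Technique – kinetic Fluo-4 NW fluorescence of intracellular calcium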
RGS4 act = potentiators or activators of RGS4. HEK293 M3R/inducible RGS4, carbachol calcium flux Fluo4; stronger effect = lower value. B-score at 10 µM. 310,000 tested, 0.92% active;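 active = B-score of the integrated calcium signal more than 4 SD below the library mean, with starting fluorescence not abnormally high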;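 also: negative B-score means reduced calcium response which marks RGS4 activation or potentiation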
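Detection: kinetic calcium fluorescence imaging with Fluo4-AM dye, 2 µM / Material: HEK293 cells with stable M3R and inducible RGS4 / Schedule: recording 10 s baseline at 1 Hz, 100 s post-agonist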
MrgX1 antag = antagonists of human MrgX1 receptor; MRGX1-HEK293 calcium flux, Fluo-4, BAM8-22 antagonism; stronger effect = lower value; 310,000 tested, 1.3% active; B-score at 10 µM;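 active = calcium-response B-score plate-corrected more than 3 library SD below zero, starting fluorescence within 5 deviations, no agonist response on first addition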;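 also: peak minus trough fluorescence over baseline after final BAM8-22 challenge near maximal dose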
RGS4 act valid = confirmation of RGS4 activators; shares compounds with RGS4 act; inhibition, % at 10 µM; 1,100 tested, 89% active; HEK293 M3R/RGS4 inducible, carbachol calcium flux Fluo4;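 active = inhibition above 3 SD of the buffer control wells, cut at about 41% in these data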;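 also: signal is the integrated peak-minus-minimum Fluo4 fluorescence over baseline ratio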
M3R Ca counter = activity in cells without induced RGS4 expression; shares compounds with RGS4 act; HEK293 M3R non-induced RGS4, Fluo4 calcium flux; after carbachol challenge at its EC90; inhibition, % at 10 µM; 1,100 tested, 82% active; AID 602283;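 active = inhibition exceeding 3 SD of buffer-only control wells, cut at about 26% in these data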;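 also: percent drop in integrated peak-minus-baseline over baseline Fluo4 ratio after carbachol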
The depositor's hits bear a star; i = inactive; / = no result shown. In the library only some 3.5% were active in any assay of this set; here they are far more common.

SMILES	RGS4 inh	MrgX1 allo act	MrgX1 ag	RGS4 act	MrgX1 antag	RGS4 act valid	M3R Ca counter
COc1ccc(-c2csc3ncnc(N4CCN(c5ccccc5OC)CC4)c23)cc1	i	i	i	-8.6*	i	86.0*	48.8*
CSc1ccc(CN2CCN(C3CCCC3)C(CCO)C2)cc1 (configuration not stated)	i	i	i	-8.9*	i	88.5*	59.8*
O=C(NCCc1ccccc1)[C@@H]1CC=C[C@@H]2CCN(Cc3ccccc3)C(=O)[C@@H]21	i	i	i	i	i	/	/
CS(=O)(=O)c1ccc(Cl)c(NC(=O)COC(=O)CNC(=O)c2ccc3ccccc3c2)c1	i	i	i	i	i	/	/
CCN(CC)CCCNc1ncnc2ccccc12	i	i	i	i	i	/	/
COc1cccc(CNC(=O)CCC2CCCN(C(=O)c3ccccc3N(C)C)C2)c1 (configuration not stated)	i	i	i	i	i	/	/
COc1cccc(/C=N/n2c(N)nc3ccccc32)c1OC	i	i	i	i	i	/	/
CCN(CC)S(=O)(=O)c1cc(NC(=O)C(C)N2CCN(c3ccccn3)CC2)ccc1C (configuration not stated)	i	i	i	-9.05*	i	63.5*	0.0
O=C(NCCOc1ccc(F)cc1)c1ccccc1SCc1ccccc1	i	i	i	-7.71*	i	92.5*	73.8*
CCN(Cc1ccccc1)S(=O)(=O)c1ccc(C(=O)N(CCCN(C)C)c2nc3cc(C)cc(C)c3s2)cc1	i	i	i	i	i	/	/
O=C(COc1ccccc1F)NCc1ccc(-n2cccc2)cc1	i	i	i	i	i	/	/
CCc1ccc2[nH]c(O)c(N=NC3=NC(=O)CS3)c2c1	i	i	i	i	i	/	/
Cc1nc(S/C(=C/c2ccc(-c3ccc(Cl)cc3)o2)C(=O)O)n[nH]1	i	i	i	i	i	/	/
COc1ccc2oc(-c3ccc(NC(=O)c4ccc(N5CCOCC5)c([N+](=O)[O-])c4)cc3)nc2c1	i	i	i	i	i	/	/
COc1ccccc1C(=O)NCC(c1cccs1)N1CCc2ccccc21 (configuration not stated)	i	i	i	-7.77*	i	61.5*	36.3*
CC(C)CCN1C(=O)c2cccc3c(N)ccc(c23)C1=O	i	i	i	-7.75*	i	99.0*	95.3*
O=C(Nc1cccc(-c2csc(Nc3cccc(C(F)(F)F)c3)n2)c1)c1ccccc1	i	i	i	i	i	/	/
Cc1cc(C)n2nc(SCc3nnc(SCCCCl)o3)nc2n1	i	i	i	-7.71*	i	77.5*	34.8*
COC(=O)C1(C(C[N+](=O)[O-])c2ccc(C)cc2)C(=O)NCC1c1ccco1 (configuration not stated)	i	i	i	i	i	/	/
Cc1cccc(NS(=O)(=O)c2ccc(C3CCCCC3)cc2)c1	i	i	i	-8.84*	i	94.5*	91.8*
Cc1ccc(S(=O)(=O)Nc2ccccn2)cc1[N+](=O)[O-]	i	i	i	i	i	/	/
COc1cccc(C2SCC(=O)N2c2ccc(C)cc2)c1OC (configuration not stated)	i	i	i	-8.89*	i	92.0*	85.8*
CC1=C(c2ccccc2)SC2=NCCN21	i	i	i	-9.67*	i	75.0*	31.3*
O=C(CSc1c2c(nc3ccc(Cl)cc13)CCCC2)NCCCN1CCOCC1	i	i	i	-10.5*	i	91.5*	90.8*
COc1ccc(/C=C/CN2CCCC(CCC(=O)NCc3ccc(F)c(F)c3)C2)cc1 (configuration not stated)	i	i	i	-7.82*	i	91.5*	87.3*
SMILES	RGS4 inh	MrgX1 allo act	MrgX1 ag	RGS4 act	MrgX1 antag	RGS4 act valid	M3R Ca counter
CN1CCN(CCNC(=O)Cn2c(=O)c3cccn3c3ccc(F)cc32)CC1	i	i	i	i	i	/	/
C=CCn1c(=NC(=O)c2cccc(N3C(=O)CCC3=O)c2)sc2cccc(OC)c21	i	i	i	-10.2*	i	92.0*	72.8*
CC(C)(C)NC(=O)COc1ccc(S(=O)(=O)N2CCCC2)cc1	i	i	i	i	i	/	/
CCOc1ccc2[nH]c3c(N4CCc5ccccc5C4)ncnc3c2c1	i	i	i	-8.54*	i	93.5*	71.8*
O=C(CCC1CCCN(Cc2cccc3c2OCO3)C1)NCc1ccc(F)c(F)c1 (configuration not stated)	i	i	i	-9.43*	i	50.5*	32.8*
Cc1cc(C)c2oc(C(=O)Nc3nnc(C(C)C)s3)cc(=O)c2c1	i	i	i	i	i	/	/
O=C1CCCN1S(=O)(=O)c1ccccc1	i	i	i	-7.89*	i	50.0*	0.0
CCC1=C(OC(=O)N(CC)CC)N2C(=O)OC(=NCCOC)[C@]2(Cc2ccccc2)[C@H]2C1=CC[C@H]1C(=O)NC(=O)[C@H]12	i	i	i	i	i	/	/
O=C(NCCc1ccccc1)C1CCCN1C(=O)Nc1ccc(Cl)cc1 (configuration not stated)	i	i	i	i	i	/	/
COc1ccc2cc(C(=O)N3CCC(Cc4ccccc4)CC3)[nH]c2c1	i	i	i	-7.92*	i	0.0	0.0
COc1ccc(C(=O)/C=C/c2ccc(OC)cc2OC)c(O)c1	i	i	i	i	i	/	/
CC(C)c1cc(-c2cc(C(=O)NCc3ccccc3)on2)nc(NCC2CC2)n1	i	i	i	-8.36*	i	92.5*	92.3*
COc1ccc(/C=C/C(=O)Nc2nc(C)c(C(=O)N(C)C)s2)cc1OC	i	i	i	i	i	/	/
COC(=O)c1ccccc1NC(=O)Cn1cnc([N+](=O)[O-])c1	i	i	i	i	i	/	/
CCOC(=O)c1c(NC(=O)CSc2nnnn2-c2ccc3c(c2)OCCO3)sc(C)c1C	i	i	i	-9.5*	i	83.5*	31.8*
Cc1cccc(N2CCN(C(=O)CSc3nc4ccccc4nc3N3CC(C)OC(C)C3)CC2)c1C (configuration not stated)	i	i	i	-8.09*	i	85.0*	83.8*
COc1ccccc1OCC(O)Cn1c(=N)n(Cc2ccccc2)c2ccccc21 (configuration not stated)	i	i	i	i	i	/	/
CCCOc1ccc(C(O)(CCC)CCN2CCCCC2)cc1 (configuration not stated)	i	i	i	-8.34*	i	87.5*	35.8*
